Where a SMILES comes first, the peptide text is derived from it. Where no end group is shown, it is not given here. [ ]: non-standard residue; d: D form.
How the values were obtained:
[1] = biological target: T1, ERG:AR interaction (Homo sapiens, UniProt P11308); test: In vitro peptide competitive pull-down, ERG:AR; assay type: biochemical; conditions: cell-free, Halo-ERG and GST-AR, increasing peptide concentrations, immunoblot
T1 sequence (P11308 1-479): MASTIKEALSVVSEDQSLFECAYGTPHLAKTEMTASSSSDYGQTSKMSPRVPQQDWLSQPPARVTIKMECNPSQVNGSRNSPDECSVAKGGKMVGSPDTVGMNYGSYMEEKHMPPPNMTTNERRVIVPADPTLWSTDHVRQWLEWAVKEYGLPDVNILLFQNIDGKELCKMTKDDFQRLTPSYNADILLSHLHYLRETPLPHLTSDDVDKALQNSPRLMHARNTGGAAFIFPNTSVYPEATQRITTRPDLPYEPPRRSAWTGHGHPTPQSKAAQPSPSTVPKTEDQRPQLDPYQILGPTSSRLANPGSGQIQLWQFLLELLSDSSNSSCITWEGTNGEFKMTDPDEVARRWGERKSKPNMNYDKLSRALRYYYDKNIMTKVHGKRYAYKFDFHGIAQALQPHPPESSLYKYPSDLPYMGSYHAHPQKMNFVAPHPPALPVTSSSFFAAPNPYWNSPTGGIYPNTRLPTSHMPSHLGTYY

[2] = biological target: T2, ERG protein (Homo sapiens, UniProt P11308); test: Biolayer interferometry
T2 sequence (P11308 1-479): T1 sequence (P11308 1-479)

[3] = biological target: ERG:EBS DNA interaction (Homo sapiens, UniProt P11308)
[4] = biological target: ERG_Y373A (Homo sapiens, UniProt P11308, Y373A); test: biochemical
[5] = system: VCaP xenografts; test: VCaP xenograft mouse model; assay type: in vivo, mice; conditions: 25 mg/kg, IP-Western blot, compared to mutant peptide
Procedure, shortened: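 Mice carried VCaP xenografts staged for three weeks, with 10 per group. Test compound or mutant control peptide was given IP at 25 mg/kg daily. Tumors were collected 24 h after the final dose and lysed in MOPS pH 7.0 buffer with phosphatase and protease inhibitors. For IP-Western, 0.5–1.0 mg lysate was precleared, incubated with 2 μg anti-ERG at 4°C for 4 h, then with protein A/G beads overnight, and immunoblotted.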

[6] = system: VCaP cells; design: species or system chicken; conditions: in vivo, 25 mg/kg
[7] = biological target: T3, ERG protein in VCaP cells (Homo sapiens, UniProt P11308); test: Cellular thermal shift assay; assay type: cell-based; conditions: 50°C, 3 hours treatment
T3 sequence (P11308 33-479 limits assumed): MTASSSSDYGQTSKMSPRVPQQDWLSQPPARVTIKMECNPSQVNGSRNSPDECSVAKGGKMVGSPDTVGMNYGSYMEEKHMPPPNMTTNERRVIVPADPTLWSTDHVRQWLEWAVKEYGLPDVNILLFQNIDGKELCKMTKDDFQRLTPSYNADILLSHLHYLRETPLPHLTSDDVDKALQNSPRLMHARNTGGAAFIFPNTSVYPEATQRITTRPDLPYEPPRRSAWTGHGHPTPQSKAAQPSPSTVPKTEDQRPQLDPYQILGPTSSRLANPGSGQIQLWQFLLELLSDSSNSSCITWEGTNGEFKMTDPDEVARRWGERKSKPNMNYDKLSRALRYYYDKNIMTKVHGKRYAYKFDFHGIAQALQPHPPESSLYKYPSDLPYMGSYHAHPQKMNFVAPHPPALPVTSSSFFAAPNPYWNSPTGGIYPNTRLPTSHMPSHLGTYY

[8] = system: ERG recruitment to chromatin; test: ChIP and ChIP-seq in VCaP cells; assay type: cell-based
Procedure, shortened: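 VCaP cells were exposed to 50 μM test compound or mutant control peptide for 12 h. Cells were cross-linked in 1% formaldehyde for 10 min, quenched with glycine, and sonicated to ~200 bp fragments. Chromatin from 5×10^6 cells was incubated with antibody overnight at 4°C, and crosslinks were reversed at 67°C for 4–5 h. ChIP-seq ERG signal was normalized and taken at summits of 4th-quartile peaks (mutant-control sample), ±400 bp.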

[9] = biological target: T3, ERG protein in VCaP cells; assay type: cell-based
[10] = biological target: T4, ERG protein in RWPE1-ERG cells (Homo sapiens, UniProt P11308); test: Immunoblot of ERG protein in RWPE1-ERG cells; assay type: cell-based; conditions: even at 5 μM concentration
T4 sequence (P11308 33-479 limits assumed): T3 sequence (P11308 33-479 limits assumed)

[11] = biological target: T5, ERG protein in HUVEC cells (Homo sapiens, UniProt P11308); test: Cellular thermal shift assay; assay type: cell-based
T5 sequence (P11308 1-479): T1 sequence (P11308 1-479)

[12] = biological target: T6, ERG:DNA-PKcs interaction (Homo sapiens, UniProt P11308); test: Co-immunoprecipitation from VCaP xenograft tumors after single dose; assay type: in vivo, mice; conditions: single 25 mg/kg dose IP, three and six hours post injection, co-IP immunoblot
T6 sequence (P11308 33-479 limits assumed): T3 sequence (P11308 33-479 limits assumed)

[13] = biological target: T7, ERG protein in PC3-ERG cells (Homo sapiens, UniProt P11308); test: Immunoblot of ERG protein in PC3-ERG cells; assay type: cell-based; conditions: even at 5 μM concentration
T7 sequence (P11308 1-479): T1 sequence (P11308 1-479)

Row | Compound | disruption of direct ERG:AR interaction [1] | Kd [2] | disruption of ERG:EBS DNA interaction [3] | Kd [4] | ERG protein in VCaP xenograft tumors after 18 days treatment [5] | ERG-mediated invasion in CAM [6] | solubility of ERG protein, isothermal dose-response [7] | average ERG ChIP-seq signal for 4th quartile peaks ([8]; 50 μM, 12 hours, compared to mutant peptide) | ERG and DNA-PKcs enrichment at ERG-regulated genomic loci (ChIP) ([8]; 12 hours treatment) | ERG protein half-life in the presence of cycloheximide [9] | effect on ERG protein in RWPE1-ERG cells [10] | thermal shift of soluble ERG protein in HUVEC cells (CETSA) [11] | ERG:DNA-PKcs interaction in xenograft tumors [12] | effect on ERG protein in PC3-ERG cells [13]
1 | LSFGSLP [EIP2] | disrupted | 1.8 µM |  |  |  |  |  |  |  |  |  |  |  | 
2 | LPPYLFT [EIP1] | disrupted | 0.6 µM | effectively disrupted | > 100 µM |  |  |  |  |  |  |  |  |  | 
3 | CC(C)C[C@@H](NC(=O)[C@H]1CCCN1C(=O)[C@H]1CCCN1C(=O)[C@@H](Cc1ccc(O)cc1)NC(=O)[C@@H](CC(C)C)NC(=O)[C@@H](Cc1ccccc1)NC(=O)[C@H](N)[C@H](C)O)C(=O)O [RI-EIP1] (H-[dT][dF][dL][dY][dP][dP][dL]-OH) |  | 0.94 µM |  |  | degradation of ERG protein | blocked | increased in a dose-dependent fashion | markedly reduced | inhibited | significantly shortened | destabilized | no clear thermal shift | blocked | destabilized
4 | CC(C)C[C@@H](NC(=O)[C@@H](CO)NC(=O)[C@@H](Cc1ccccc1)NC(=O)CNC(=O)[C@@H](CO)NC(=O)[C@@H](CC(C)C)NC(=O)[C@H]1CCCN1)C(=O)O [RI-EIP2] (H-[dP][dL][dS]G[dF][dS][dL]-OH) |  | 1.28 µM |  |  |  |  |  |  |  |  | destabilized |  |  | destabilized
